Experimental data taken from article PMC5667346 (Theranostics, 2017).
Ends that are not written are not given here.

How the values were obtained:
[1] = Pharmacokinetic analysis, terminal elimination half-life after i.v. injection; format: in vivo; settings: male ICR mice, i.v. 500 μg/kg
[2] = DLS assay; format: physicochemical; settings: 2 mg/mL in 10 mM PBS, 20°C
[3] = tested on: bacterial colony count in CLP-induced septic mice; assay: Bacterial count in peritoneal fluid and blood of CLP-operated mice; format: in vivo, mouse; settings: 500 μg/kg i.v. 12 h after CLP, count at 24 h after CLP, n=10
How it was run: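 Polymicrobial sepsis was induced by cecal ligation and puncture (CLP). Mice received the test compound at 500 μg/kg i.v. 12 h after CLP, with untreated CLP mice as comparators. Bacterial loads in peritoneal fluid and blood were determined by counting colonies, with n = 10 per group. Data are mean ± SD from three independent experiments on different days, analysed by Mann-Whitney U test versus CLP only.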

PEG5K-KSLW: KSLW mono-PEGylated at the N-terminal amine with monomethoxy PEG-ALD, MW 5,000 Da ({mPEG 5 kDa}-KKVVFWVKFK)
In vivo half-life relative to that of KSLW [1]: > 10 fold | Percentage polydispersity (%Pd), DLS [2]: 23.3% | Average hydrodynamic diameter (DLS) ([2]; filtered 0.22 μm, three repeats with 10 subruns): 4.2 nm | Decrease of bacterial colony count in the blood [3]: 90% | Decrease of bacterial colony count in the peritoneal fluid [3]: 70%
